Source: ChEMBL document CHEMBL3808299 (J Med Chem, 2016)
Active and inactive are the calls of the source. No cut-off for these calls is given here.

Tests used:
[1] = Inhibition of hedgehog pathway in mouse ASZ cells assessed as downregulation of Gli1 mRNA expression after 48 hrs by qPCR method; type: cell-based
How it was run: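 ASZ murine BCC cells, whose Hh signaling is constitutively active through a heterozygous PTCH1 mutation, got no added agonist. They were treated with a concentration series for 48 h and Gli1 mRNA was quantified by qPCR. IC50 is the mean ± SEM of at least two separate experiments in triplicate.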

[2] = Inhibition of hedgehog pathway in mouse C3H10T1/2 cells assessed as downregulation of Gli1 mRNA expression after 24 hrs by qPCR method; type: cell-based; conditions: C3H 10T1/2, 24 h
How it was run: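 Hh-ligand-stimulated C3H10T1/2 cells (recombinant mouse Sonic Hedgehog C25II) were exposed to a concentration series of compound for 24 h. Gli1 mRNA was read by qPCR. IC50 is the mean ± SEM of at least two separate experiments in triplicate.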

HUVEC [3] = test: Antiproliferative activity against HUVEC assessed as inhibition of VEGF induced cell proliferation after 72 hrs by MTS assay; type: functional; conditions: Homo sapiens
How it was run: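 HUVECs were seeded at 3,000 cells/well, attached overnight, then treated with varying drug concentrations. Metabolic activity was read with MTS/PMS after 72 h. GI50 is the mean ± SEM of at least two separate experiments run in triplicate.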

[4] = Antiproliferative activity against mouse MERP MB cells assessed as cell growth inhibition using methyl-[3H]thymidine after 48 hrs by liquid scintillation spectrophotometry; type: functional; conditions: Medulloblastoma cell
How it was run: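 Primary MB cells isolated from Math1-Cre-ER;Ptc fl/fl (MERP) mouse tumours were cultured in vitro and exposed to compound for 48 h to measure proliferation. GI50 is the mean ± SEM of at least two separate experiments in triplicate.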

HUVEC [5] = test: Antiangiogenic activity against HUVEC assessed as inhibition of total tube length at 10 uM after 16 hrs by inverted microscopy; type: functional; conditions: Homo sapiens
How it was run: (§1)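 HUVECs in M199 with 1% FBS and penicillin/streptomycin, 50,000 cells per well, on Matrigel diluted 1:1 with DMEM and set at 37°C. Cells attached for 20-30 min, then got DMSO, suramin (10 uM) or drug at 10, 1 or 0.1 μM for 16 h. Eight phase-contrast fields per well were imaged. Total tube length and junctions were scored relative to DMSO (100%). Each assay was repeated at least three times.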

HUVEC [6] = test: Antiangiogenic activity against HUVEC assessed as inhibition of total tube junctions at 10 uM after 16 hrs by inverted microscopy; type: functional; conditions: Homo sapiens; how it was run: as §1
[7] = Inhibition of hedgehog pathway in mouse MERP MB cells assessed as downregulation of Gli1 mRNA expression after 48 hrs by qPCR method; type: cell-based
How it was run: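 Primary medulloblastoma cells from Math1-Cre-ER;Ptc fl/fl mice were incubated with compound for 48 h. Gli1 mRNA was measured by qPCR. IC50 is the mean ± SEM of two separate experiments.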

[8] = Inhibition of hedgehog pathway in mouse C3H10T1/2 cells assessed as Gli1 mRNA expression at 1 uM after 24 hrs by qPCR method; type: cell-based; set-up: scale not given: the % may be the effect or the level left; conditions: C3H 10T1/2
How it was run: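 C3H10T1/2 mouse embryonic fibroblasts were stimulated with recombinant mouse Sonic Hedgehog (C25II) and co-treated with compound at 1 μM for 24 h. Endogenous Gli1 mRNA was measured by qPCR and expressed as % of the Hh-ligand-only control (100%).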

Cytochrome P450 3A4 = Cytochrome P450 3A4 (Homo sapiens, UniProt P08684); test: Inhibition of CYP3A4 in human liver microsomes using testosterone as substrate after 10 mins by LC/MS/MS analysis; type: ADME
HUVEC [9] = test: Antiangiogenic activity against HUVEC assessed as inhibition of total tube junctions at 1 uM after 16 hrs by inverted microscopy; type: functional, cell-based; conditions: Homo sapiens; how it was run: as §1
HUVEC [10] = test: Antiangiogenic activity against HUVEC assessed as inhibition of total tube length at 1 uM after 16 hrs by inverted microscopy; type: functional, cell-based; conditions: Homo sapiens; how it was run: as §1
[11] = Inhibition of hedgehog pathway in mouse Shh-Light2 cells after 46 hrs by luciferase reporter gene assay; type: cell-based; conditions: Shh Light2, 46 h
HUVEC [12] = test: Antiproliferative activity against HUVEC assessed as inhibition of VEGF induced cell proliferation using methyl-[3H]thymidine after 36 hrs; type: functional, cell-based; conditions: Homo sapiens

Cytochrome P450 3A4, sequence (P08684 whole entry): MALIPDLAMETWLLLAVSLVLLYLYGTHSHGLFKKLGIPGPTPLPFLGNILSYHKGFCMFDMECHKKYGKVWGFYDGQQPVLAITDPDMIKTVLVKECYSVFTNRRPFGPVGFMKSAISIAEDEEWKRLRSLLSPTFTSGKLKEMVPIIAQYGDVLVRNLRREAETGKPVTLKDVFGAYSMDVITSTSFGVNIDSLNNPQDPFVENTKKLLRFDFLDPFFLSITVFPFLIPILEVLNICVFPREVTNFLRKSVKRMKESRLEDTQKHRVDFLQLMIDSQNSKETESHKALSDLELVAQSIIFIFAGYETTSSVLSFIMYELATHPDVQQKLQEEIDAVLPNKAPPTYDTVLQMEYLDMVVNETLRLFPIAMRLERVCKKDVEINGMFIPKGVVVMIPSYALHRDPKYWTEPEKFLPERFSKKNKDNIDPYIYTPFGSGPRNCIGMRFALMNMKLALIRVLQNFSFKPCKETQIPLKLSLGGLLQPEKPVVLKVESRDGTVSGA

| IC50 [1] [nM] | IC50 [2] [nM] | SMILES | GI50 (HUVEC [3]) [nM] | Activity [8] [%] | other results |
| --- | --- | --- | --- | --- | --- |
| 200 | > 10000 | CCCn1ncn(-c2ccc(N3CCN(c4ccc(OC[C@H]5CO[C@](C)(c6ccc(Cl)cc6Cl)O5)cc4)CC3)cc2)c1=O | 84100 | – | GI50 [4]: 22400 nM |
| – | – | Cc1ccc(C(=O)Nc2ccc(S(=O)(=O)O)c3cc(S(=O)(=O)O)cc(S(=O)(=O)O)c23)cc1NC(=O)c1cccc(NC(=O)Nc2cccc(C(=O)Nc3cc(C(=O)Nc4ccc(S(=O)(=O)O)c5cc(S(=O)(=O)O)cc(S(=O)(=O)O)c45)ccc3C)c2)c1 [SURAMIN] | – | – | inhibition at 10 µM (HUVEC [5]): 51.9%; inhibition at 10 µM (HUVEC [6]): 57.6% |
| 24 | 2400 | CC[C@@H](C)n1ncn(-c2ccc(N3CCN(c4ccc(OC[C@@H]5CO[C@](C)(c6ccc(Cl)cc6Cl)O5)cc4)CC3)cc2)c1=O | 12800 | – | IC50 [7]: 290 nM; inhibition (HUVEC [5]): inactive; inhibition (HUVEC [6]): inactive; GI50 [4]: 1000 nM |
| 120 | 43 | O=c1[nH]ncn1-c1ccc(N2CCN(c3ccc(OCC4COC(Cn5cncn5)(c5ccc(Cl)cc5Cl)O4)cc3)CC2)cc1 (stereo not given) | 5800 | 1.1 | – |
| 77 | 91 | CCC(C)n1ncn(-c2ccc(N3CCN(c4ccc(OC[C@@H]5CO[C@@](C)(c6ccc(Cl)cc6Cl)O5)cc4)CC3)cc2)c1=O (stereo not given in full) | 3320 | – | GI50 [4]: 2000 nM |
| 150 | 1850 | CC[C@H](C)n1ncn(-c2ccc(N3CCN(c4ccc(OC[C@@H]5CO[C@](C)(c6ccc(Cl)cc6Cl)O5)cc4)CC3)cc2)c1=O | 2500 | – | IC50 [7]: 260 nM; GI50 [4]: 390 nM |
| 22 | 190 | CC[C@@H](C)n1ncn(-c2ccc(N3CCN(c4ccc(OC[C@@H]5CO[C@@](C)(c6ccc(Cl)cc6Cl)O5)cc4)CC3)cc2)c1=O | 53200 | – | IC50 [7]: 190 nM; GI50 [4]: 600 nM |
| 2800 | 6600 | CC[C@@H](C)n1ncn(-c2ccc(N3CCN(c4ccc(OC[C@H]5CO[C@@](C)(c6ccc(Cl)cc6Cl)O5)cc4)CC3)cc2)c1=O | 65000 | – | – |
| – | – | CCC(C)n1ncn(-c2ccc(N3CCN(c4ccc(O)cc4)CC3)cc2)c1=O (stereo not given) | > 100000 | 45.7 | – |
| 71 | 850 | CCC(C)n1ncn(-c2ccc(N3CCN(c4ccc(OC[C@H]5CO[C@@](C)(c6ccc(Cl)cc6Cl)O5)cc4)CC3)cc2)c1=O (relative stereo) | 3690 | – | GI50 [4]: 2900 nM |
| 540 | > 10000 | CCCn1ncn(-c2ccc(N3CCN(c4ccc(OC[C@H]5CO[C@@](C)(c6ccc(Cl)cc6Cl)O5)cc4)CC3)cc2)c1=O | 24900 | – | – |
| – | – | CCC(C)n1ncn(-c2ccc(N3CCN(c4ccc(OCC5COC(C)(Cn6cncn6)O5)cc4)CC3)cc2)c1=O (stereo not given) | 18400 | 61.4 | – |
| 550 | > 10000 | CC[C@H](C)n1ncn(-c2ccc(N3CCN(c4ccc(OC[C@H]5CO[C@@](C)(c6ccc(Cl)cc6Cl)O5)cc4)CC3)cc2)c1=O | 78300 | – | – |
| 1400 | > 10000 | CCCn1ncn(-c2ccc(N3CCN(c4ccc(OC[C@@H]5CO[C@](C)(c6ccc(Cl)cc6Cl)O5)cc4)CC3)cc2)c1=O | 49900 | – | – |
| 140 | 160 | CC[C@H](C)n1ncn(-c2ccc(N3CCN(c4ccc(OCC5COC(Cn6cncn6)(c6ccc(Cl)cc6Cl)O5)cc4)CC3)cc2)c1=O (stereo not given in full) | 2500 | 6.9 | – |
| 380 | 470 | CC[C@H](C)n1ncn(-c2ccc(N3CCN(c4ccc(OC[C@@H]5CO[C@@](C)(c6ccc(Cl)cc6Cl)O5)cc4)CC3)cc2)c1=O | 18300 | – | – |
| – | – | CCC(C)n1ncn(-c2ccc(N3CCN(c4ccc(OCC5COC(C)(C)O5)cc4)CC3)cc2)c1=O (stereo not given) | > 100000 | 71.4 | – |
| 160 | 140 | CC[C@@H](C)n1ncn(-c2ccc(N3CCN(c4ccc(OCC5COC(Cn6cncn6)(c6ccc(Cl)cc6Cl)O5)cc4)CC3)cc2)c1=O (stereo not given in full) | 1700 | 3 | – |
| 450 | 420 | CCC(C)n1ncn(-c2ccc(N3CCN(c4ccc(OCC5COC(Cn6cncn6)(c6ccccc6)O5)cc4)CC3)cc2)c1=O (stereo not given) | 8300 | 13.1 | – |
| 140 | 63 | CCC(C)n1ncn(-c2ccc(N3CCN(c4ccc(OCC5COC(Cn6cncn6)(c6ccc(Cl)cc6Cl)O5)cc4)CC3)cc2)c1=O (stereo not given) [ITRACONAZOLE] | 400 | 1.7 | IC50 [7]: 390 nM; IC50 [11]: 690 nM; inhibition (HUVEC [9]): Active; inhibition (HUVEC [10]): Active; IC50 (HUVEC [12]): 160 nM; GI50 [4]: 440 nM |
| 90 | 130 | O=[N+]([O-])c1ccc(N2CCN(c3ccc(OCC4COC(Cn5cncn5)(c5ccc(Cl)cc5Cl)O4)cc3)CC2)cc1 (stereo not given) | 8400 | 1.5 | – |
| 2500 | 1100 | CC[C@H](C)n1ncn(-c2ccc(N3CCN(c4ccc(OC[C@H]5CO[C@](C)(c6ccc(Cl)cc6Cl)O5)cc4)CC3)cc2)c1=O | 7700 | – | – |
| – | – | CCCn1ncn(-c2ccc(N3CCN(c4ccc(OCC5COC(Cn6cncn6)(c6ccc(Cl)cc6Cl)O5)cc4)CC3)cc2)c1=O (stereo not given) | 4700 | 58.5 | – |
| 1300 | 4100 | CCCn1ncn(-c2ccc(N3CCN(c4ccc(OC[C@@H]5CO[C@@](C)(c6ccc(Cl)cc6Cl)O5)cc4)CC3)cc2)c1=O | 26500 | – | – |
| 120 | 160 | Nc1ccc(N2CCN(c3ccc(OCC4COC(Cn5cncn5)(c5ccc(Cl)cc5Cl)O4)cc3)CC2)cc1 (stereo not given) | 42700 | 6.1 | GI50 [4]: 900 nM |
| 130 | 540 | CC[C@@H](C)n1ncn(-c2ccc(N3CCN(c4ccc(OC[C@H]5CO[C@](C)(c6ccc(Cl)cc6Cl)O5)cc4)CC3)cc2)c1=O | 12100 | – | inhibition (HUVEC [5]): inactive; inhibition (HUVEC [6]): inactive |

| SMILES | IC50 [1] [nM] | IC50 [2] [nM] | GI50 (HUVEC [3]) [nM] | Activity [8] [%] | other results |
| --- | --- | --- | --- | --- | --- |
| CC[C@@H]([C@H](C)O)n1ncn(-c2ccc(N3CCN(c4ccc(OC[C@@H]5CO[C@@](Cn6cncn6)(c6ccc(F)cc6F)C5)cc4)CC3)cc2)c1=O [POSACONAZOLE] | 540 | 140 | 1600 | – | – |
| CCC(C)n1ncn(-c2ccc(N3CCN(c4ccc(OCC5COC(C)(c6ccc(Cl)cc6Cl)O5)cc4)CC3)cc2)c1=O (stereo not given) | 170 | 140 | 23800 | 17.8 | IC50 (Cytochrome P450 3A4): > 10000 nM; inhibition (HUVEC [9]): Active; inhibition (HUVEC [10]): Active |
